The record followed here is ChEMBL document CHEMBL3045304, “Sesquiterpene lactones with potential use as natural herbicide models. 2. guaianolides” (2000).

The source made the active and inactive calls. The rule behind the calls is not given here.

The subject of the first assay is Lepidium sativum. Put plainly: Inhibition of hypocotyl length of Lepidium sativum at 0.1 mM or 1 mM after 4 days relative to untreated control.
`C=C1CC[C@H]2C(=C)CC[C@H]3C(=C)C(=O)O[C@@H]3[C@@H]12` [DEHYDROCOSTUSLACTONE]: the “inhibition (INH)” value is recorded as above 40%.

For a further assay, the system named is Lepidium sativum. Put plainly: Inhibition of germination of Lepidium sativum at 0.1 mM or 1 mM after 4 days relative to untreated control. Also noted: scale not given: the % may be the effect or the level left.
`C=C1CC[C@H]2C(=C)CC[C@H]3C(=C)C(=O)O[C@@H]3[C@@H]12` [DEHYDROCOSTUSLACTONE] displayed an Activity of 20%.

The next assay concerns Solanum lycopersicum. Put plainly: Inhibition of germination of Solanum lycopersicum cv. Tres Cantos (tomato) at 0.1 mM or 1 mM after 5 days relative to untreated control. The class given is functional. In short, it runs like this: (§1)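 Lettuce and tomato seeds, 25 per dish on filter paper, received 5 mL test solution. Incubation was 5 days in the dark at 25 °C, with four replicates per concentration. Solutions were made at 10^-3 or 10^-4 M in 10 mM MES, diluted serially, and adjusted to pH 6.0. Parallel controls were run. Results are % difference from control.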
Turning to `C=C1CC[C@H]2C(=C)CC[C@H]3C(=C)C(=O)O[C@@H]3[C@@H]12` [DEHYDROCOSTUSLACTONE], the inhibition entry is “inactive”.

Another assay concerns Lactuca sativa. Put plainly: Inhibition of root length of Lactuca sativa cv. Roman (lettuce) at 0.1 mM or 1 mM after 5 days relative to untreated control. It is filed as functional. Summed up:
as §1
For the compound `C=C1CC[C@H]2C(=C)CC[C@H]3C(=C)C(=O)O[C@@H]3[C@@H]12` [DEHYDROCOSTUSLACTONE], the inhibition entry was “inactive”.

The next assay concerns Lepidium sativum. Put plainly: Inhibition of root length of Lepidium sativum at 0.1 mM or 1 mM after 4 days relative to untreated control.
`C=C1CC[C@H]2C(=C)CC[C@H]3C(=C)C(=O)O[C@@H]3[C@@H]12` [DEHYDROCOSTUSLACTONE]: the “inhibition (INH)” value is recorded as above 40%.

The test system of another assay is Triticum aestivum. Put plainly: Inhibition of germination of Triticum aestivum cv. Cortex (wheat) at 0.1 mM or 1 mM after 5 days relative to untreated control. It is filed as functional. Summed up:
(§2)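 Wheat: 10 seeds per dish on filter paper with 5 mL test solution, 5 days in the dark at 25 °C, 10 replicates per concentration. Stock test solutions were 10^-3 or 10^-4 M in 10 mM MES, with lower levels made by dilution, all at pH 6.0. Parallel controls were run. Output is % difference from control.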
As to `C=C1CC[C@H]2C(=C)CC[C@H]3C(=C)C(=O)O[C@@H]3[C@@H]12` [DEHYDROCOSTUSLACTONE], the “inhibition (INH)” value is above 40%.

Another assay concerns Triticum aestivum. Put plainly: Stimulation of root length of Triticum aestivum cv. Cortex (wheat) at 0.1 mM or 1 mM after 5 days relative to untreated control. The class given is functional. Summed up:
as §2
As for `C=C1CC[C@H]2C(=C)CC[C@H]3C(=C)C(=O)O[C@@H]3[C@@H]12` [DEHYDROCOSTUSLACTONE], the Activity is listed as above 40%.

For a further assay, the system named is Lepidium sativum. Put plainly: Stimulation of root length of Lepidium sativum at 0.1 mM or 1 mM after 5 days relative to untreated control. The class given is functional.
For the compound `C=C1CC[C@H]2C(=C)CC[C@H]3C(=C)C(=O)O[C@@H]3[C@@H]12` [DEHYDROCOSTUSLACTONE], the Activity is given as above 40%.

The subject of another assay is Triticum aestivum. Put plainly: Stimulation of germination of Triticum aestivum cv. Cortex (wheat) at 0.1 mM or 1 mM after 5 days relative to untreated control. It is filed as functional. Summed up:
as §2
For `C=C1CC[C@H]2C(=C)CC[C@H]3C(=C)C(=O)O[C@@H]3[C@@H]12` [DEHYDROCOSTUSLACTONE], the Activity is above 40%.

The subject of another assay is Lactuca sativa. Put plainly: Inhibition of hypocotyl length of Lactuca sativa cv. Roman (lettuce) at 0.1 mM or 1 mM after 5 days relative to untreated control. The class given is functional. In short, it runs like this: as §1
In the case of `C=C1CC[C@H]2C(=C)CC[C@H]3C(=C)C(=O)O[C@@H]3[C@@H]12` [DEHYDROCOSTUSLACTONE], the “inhibition (INH)” value is listed as below 20%.

The next assay relates to Triticum aestivum. Put plainly: Inhibition of root length of Triticum aestivum cv. Cortex (wheat) at 0.1 mM or 1 mM after 5 days relative to untreated control. The class given is functional. In short, it runs like this: as §2
Regarding `C=C1CC[C@H]2C(=C)CC[C@H]3C(=C)C(=O)O[C@@H]3[C@@H]12` [DEHYDROCOSTUSLACTONE], the “inhibition (INH)” value is on record as above 40%.

A further assay has as its system Lactuca sativa. Put plainly: Stimulation of root length of Lactuca sativa cv. Roman (lettuce) at 0.1 mM or 1 mM after 5 days relative to untreated control. It is filed as functional. Summed up:
as §1
Regarding `C=C1CC[C@H]2C(=C)CC[C@H]3C(=C)C(=O)O[C@@H]3[C@@H]12` [DEHYDROCOSTUSLACTONE], the outcome was inactive.

In the next assay the test system is Solanum lycopersicum. Put plainly: Inhibition of root length of Solanum lycopersicum cv. Tres Cantos (tomato) at 0.1 mM or 1 mM after 5 days relative to untreated control. It is filed as functional. Summed up:
as §1
On to `C=C1CC[C@H]2C(=C)CC[C@H]3C(=C)C(=O)O[C@@H]3[C@@H]12` [DEHYDROCOSTUSLACTONE], for which the inhibition entry was “inactive”.

The next assay has as its system Solanum lycopersicum. Put plainly: Stimulation of germination of Solanum lycopersicum cv. Tres Cantos (tomato) at 0.1 mM or 1 mM after 5 days relative to untreated control. The class given is functional. In short, it runs like this:
as §1
As for `C=C1CC[C@H]2C(=C)CC[C@H]3C(=C)C(=O)O[C@@H]3[C@@H]12` [DEHYDROCOSTUSLACTONE], the outcome was inactive.

For another assay, the system named is Lepidium sativum. Put plainly: Stimulation of hypocotyl length of Lepidium sativum at 0.1 mM or 1 mM after 5 days relative to untreated control. It is filed as functional.
`C=C1CC[C@H]2C(=C)CC[C@H]3C(=C)C(=O)O[C@@H]3[C@@H]12` [DEHYDROCOSTUSLACTONE]: the Activity is listed as above 40%.

A further assay relates to Triticum aestivum. Put plainly: Stimulation of hypocotyl length of Triticum aestivum cv. Cortex (wheat) at 0.1 mM or 1 mM after 5 days relative to untreated control. It is filed as functional. In short, it runs like this:
as §2
For `C=C1CC[C@H]2C(=C)CC[C@H]3C(=C)C(=O)O[C@@H]3[C@@H]12` [DEHYDROCOSTUSLACTONE], the Activity turned out to be 20%.

Another assay relates to Solanum lycopersicum. Put plainly: Stimulation of root length of Solanum lycopersicum cv. Tres Cantos (tomato) at 0.1 mM or 1 mM after 5 days relative to untreated control. The class given is functional. In short, it runs like this: as §1
Consider `C=C1CC[C@H]2C(=C)CC[C@H]3C(=C)C(=O)O[C@@H]3[C@@H]12` [DEHYDROCOSTUSLACTONE], for which the outcome was inactive.

A further assay relates to Lactuca sativa. Put plainly: Inhibition of germination of Lactuca sativa cv. Roman (lettuce) at 0.1 mM or 1 mM after 5 days relative to untreated control. The class given is functional. Summed up:
as §1
Take `C=C1CC[C@H]2C(=C)CC[C@H]3C(=C)C(=O)O[C@@H]3[C@@H]12` [DEHYDROCOSTUSLACTONE]: the “inhibition (INH)” value came out at 20%.

In another assay the test system is Lactuca sativa. Put plainly: Stimulation of hypocotyl length of Lactuca sativa cv. Roman (lettuce) at 0.1 mM or 1 mM after 5 days relative to untreated control. It is filed as functional. In short, it runs like this: as §1
In turn, `C=C1CC[C@H]2C(=C)CC[C@H]3C(=C)C(=O)O[C@@H]3[C@@H]12` [DEHYDROCOSTUSLACTONE] had an Activity below 20%.

The subject of another assay is Lepidium sativum. Put plainly: Inhibition of germination of Lepidium sativum at 0.1 mM or 1 mM after 5 days relative to untreated control. It is filed as functional.
Turning to `C=C1CC[C@H]2C(=C)CC[C@H]3C(=C)C(=O)O[C@@H]3[C@@H]12` [DEHYDROCOSTUSLACTONE], the “inhibition (INH)” value amounted to 20%.

The test system of another assay is Lactuca sativa. Put plainly: Stimulation of germination of Lactuca sativa cv. Roman (lettuce) at 0.1 mM or 1 mM after 5 days relative to untreated control. The class given is functional. Summed up: as §1
Regarding `C=C1CC[C@H]2C(=C)CC[C@H]3C(=C)C(=O)O[C@@H]3[C@@H]12` [DEHYDROCOSTUSLACTONE], the Activity is reported as 20%.

In another assay the test system is Solanum lycopersicum. Put plainly: Inhibition of hypocotyl length of Solanum lycopersicum cv. Tres Cantos (tomato) at 0.1 mM or 1 mM after 5 days relative to untreated control. It is filed as functional. In short, it runs like this:
as §1
`C=C1CC[C@H]2C(=C)CC[C@H]3C(=C)C(=O)O[C@@H]3[C@@H]12` [DEHYDROCOSTUSLACTONE]: the inhibition entry is “inactive”.

The next assay relates to Triticum aestivum. Put plainly: Inhibition of hypocotyl length of Triticum aestivum cv. Cortex (wheat) at 0.1 mM or 1 mM after 5 days relative to untreated control. It is filed as functional. Summed up: as §2
On to `C=C1CC[C@H]2C(=C)CC[C@H]3C(=C)C(=O)O[C@@H]3[C@@H]12` [DEHYDROCOSTUSLACTONE], for which the “inhibition (INH)” value is on record as 20%.

A further assay concerns Solanum lycopersicum. Put plainly: Stimulation of hypocotyl length of Solanum lycopersicum cv. Tres Cantos (tomato) at 0.1 mM or 1 mM after 5 days relative to untreated control. The class given is functional. In short, it runs like this:
as §1
Regarding `C=C1CC[C@H]2C(=C)CC[C@H]3C(=C)C(=O)O[C@@H]3[C@@H]12` [DEHYDROCOSTUSLACTONE], the outcome was inactive.
